Test system: Fibroblast
Experiment: Multiplex assay against human fibroblast
Assay type: toxicity, cell-based
Method in brief: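 Per cents of healthy-nucleus cells form the tubulin, mitochondrial-mass and membrane-permeability phenotype values. Live cells were stained at seeding with Hoechst33342, BioTracker Green Microtubule Cytoskeleton Dye, MitoTracker Red and Annexin V Alexa Fluor 680. After compound addition they were imaged on a CQ1 microscope at 37°C and 5% CO2, and CellPathfinder machine-learning gating split them into Hoechst high-intensity objects or normal cells, normal cells into healthy, pyknosed or fragmented nuclei, and pyknosed cells into mitotic or apoptotic.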

[1] = 12 h, 1 µM, compound concentration 1 uM, replicate 1
[2] = 12 h, 1 µM, compound concentration 1 uM, replicate 2
[3] = 12 h, 10 µM, compound concentration 10 uM, replicate 1
[4] = 12 h, 10 µM, compound concentration 10 uM, replicate 2
[5] = 24 h, 1 µM, compound concentration 1 uM, replicate 1
[6] = 24 h, 1 µM, compound concentration 1 uM, replicate 2
[7] = 24 h, 10 µM, compound concentration 10 uM, replicate 1
[8] = 24 h, 10 µM, compound concentration 10 uM, replicate 2
[9] = 48 h, 1 µM, compound concentration 1 uM, replicate 1
[10] = 48 h, 1 µM, compound concentration 1 uM, replicate 2
[11] = 48 h, 10 µM, compound concentration 10 uM, replicate 1
[12] = 48 h, 10 µM, compound concentration 10 uM, replicate 2

SMILES: O=C(Nc1cccnn1)N1CCC(=Cc2cccc(Oc3ccc(C(F)(F)F)cn3)c2)CC1
- Population Apoptotic (%) [1]: 59%
- Population Fragmented Nuclei (%) [1]: 24%
- Population Healthy Nuclei (%) [1]: 56%
- Population Hoechst High Intensity Objects (%) [1]: 10%
- Population Membrane Permeable-Phenotype (%) [1]: 20%
- Population Mitochondria Different-Phenotype (%) [1]: 10%
- Population Normal (%) [1]: 89%
- Population Pyknosed Nuclei (%) [1]: 18%
- Population Tubulin-Different-Phenotype (%) [1]: 28%
- Total Cell Count [1]: 217
- Population Apoptotic (%) [2]: 60%
- Population Fragmented Nuclei (%) [2]: 71%
- Population Healthy Nuclei (%) [2]: 17%
- Population Hoechst High Intensity Objects (%) [2]: 44%
- Population Membrane Permeable-Phenotype (%) [2]: 25%
- Population Mitochondria Different-Phenotype (%) [2]: 0%
- Population Mitotic Cells (%) [2]: 40%
- Population Normal (%) [2]: 55%
- Population Pyknosed Nuclei (%) [2]: 10%
- Population Tubulin-Different-Phenotype (%) [2]: 25%
- Total Cell Count [2]: 83
- Population Apoptotic (%) [3]: 73%
- Population Fragmented Nuclei (%) [3]: 34%
- Population Healthy Nuclei (%) [3]: 52%
- Population Hoechst High Intensity Objects (%) [3]: 14%
- Population Membrane Permeable-Phenotype (%) [3]: 6%
- Population Mitochondria Different-Phenotype (%) [3]: 5%
- Population Mitotic Cells (%) [3]: 26%
- Population Normal (%) [3]: 85%
- Population Pyknosed Nuclei (%) [3]: 13%
- Population Tubulin-Different-Phenotype (%) [3]: 7%
- Total Cell Count [3]: 170
- Population Apoptotic (%) [4]: 25%
- Population Fragmented Nuclei (%) [4]: 50%
- Population Healthy Nuclei (%) [4]: 37%
- Population Hoechst High Intensity Objects (%) [4]: 24%
- Population Membrane Permeable-Phenotype (%) [4]: 12%
- Population Mitochondria Different-Phenotype (%) [4]: 12%
- Population Mitotic Cells (%) [4]: 75%
- Population Normal (%) [4]: 75%
- Population Pyknosed Nuclei (%) [4]: 12%
- Population Tubulin-Different-Phenotype (%) [4]: 4%
- Total Cell Count [4]: 85
- Population Apoptotic (%) [5]: 72%
- Population Fragmented Nuclei (%) [5]: 28%
- Population Healthy Nuclei (%) [5]: 58%
- Population Hoechst High Intensity Objects (%) [5]: 6%
- Population Membrane Permeable-Phenotype (%) [5]: 9%
- Population Mitochondria Different-Phenotype (%) [5]: 12%
- Population Mitotic Cells (%) [5]: 27%
- Population Normal (%) [5]: 93%
- Population Pyknosed Nuclei (%) [5]: 13%
- Population Tubulin-Different-Phenotype (%) [5]: 27%
- Total Cell Count [5]: 238
- Population Apoptotic (%) [6]: 60%
- Population Fragmented Nuclei (%) [6]: 60%
- Population Healthy Nuclei (%) [6]: 28%
- Population Hoechst High Intensity Objects (%) [6]: 42%
- Population Membrane Permeable-Phenotype (%) [6]: 23%
- Population Mitochondria Different-Phenotype (%) [6]: 23%
- Population Mitotic Cells (%) [6]: 40%
- Population Normal (%) [6]: 57%
- Population Pyknosed Nuclei (%) [6]: 11%
- Population Tubulin-Different-Phenotype (%) [6]: 38%
- Total Cell Count [6]: 78
- Population Apoptotic (%) [7]: 65%
- Population Fragmented Nuclei (%) [7]: 28%
- Population Healthy Nuclei (%) [7]: 57%
- Population Hoechst High Intensity Objects (%) [7]: 18%
- Population Membrane Permeable-Phenotype (%) [7]: 1%
- Population Mitochondria Different-Phenotype (%) [7]: 2%
- Population Mitotic Cells (%) [7]: 35%
- Population Normal (%) [7]: 81%
- Population Pyknosed Nuclei (%) [7]: 13%
- Population Tubulin-Different-Phenotype (%) [7]: 2%
- Total Cell Count [7]: 179
- Population Apoptotic (%) [8]: 33%
- Population Fragmented Nuclei (%) [8]: 51%
- Population Healthy Nuclei (%) [8]: 38%
- Population Hoechst High Intensity Objects (%) [8]: 23%
- Population Membrane Permeable-Phenotype (%) [8]: 12%
- Population Mitochondria Different-Phenotype (%) [8]: 8%
- Population Mitotic Cells (%) [8]: 66%
- Population Normal (%) [8]: 76%
- Population Pyknosed Nuclei (%) [8]: 9%
- Population Tubulin-Different-Phenotype (%) [8]: 20%
- Total Cell Count [8]: 81

SMILES: CCOC(=O)c1c(C)[nH]c2ccc3c(c12)CN1CCc2cc(OC)ccc2C1O3 (stereo not drawn)
- Population Apoptotic (%) [1]: 69%
- Population Fragmented Nuclei (%) [1]: 21%
- Population Healthy Nuclei (%) [1]: 51%
- Population Hoechst High Intensity Objects (%) [1]: 8%
- Population Membrane Permeable-Phenotype (%) [1]: 8%
- Population Mitochondria Different-Phenotype (%) [1]: 23%
- Population Mitotic Cells (%) [1]: 30%
- Population Normal (%) [1]: 91%
- Population Pyknosed Nuclei (%) [1]: 26%
- Population Tubulin-Different-Phenotype (%) [1]: 43%
- Total Cell Count [1]: 150
- Population Apoptotic (%) [2]: 9%
- Population Fragmented Nuclei (%) [2]: 9%
- Population Healthy Nuclei (%) [2]: 76%
- Population Hoechst High Intensity Objects (%) [2]: 9%
- Population Membrane Permeable-Phenotype (%) [2]: 3%
- Population Mitochondria Different-Phenotype (%) [2]: 70%
- Population Mitotic Cells (%) [2]: 90%
- Population Normal (%) [2]: 90%
- Population Pyknosed Nuclei (%) [2]: 14%
- Population Tubulin-Different-Phenotype (%) [2]: 62%
- Total Cell Count [2]: 65
- Population Apoptotic (%) [3]: 82%
- Population Fragmented Nuclei (%) [3]: 18%
- Population Healthy Nuclei (%) [3]: 38%
- Population Hoechst High Intensity Objects (%) [3]: 7%
- Population Membrane Permeable-Phenotype (%) [3]: 12%
- Population Mitochondria Different-Phenotype (%) [3]: 74%
- Population Mitotic Cells (%) [3]: 17%
- Population Normal (%) [3]: 92%
- Population Pyknosed Nuclei (%) [3]: 43%
- Population Tubulin-Different-Phenotype (%) [3]: 80%
- Total Cell Count [3]: 88
- Population Apoptotic (%) [4]: 80%
- Population Fragmented Nuclei (%) [4]: 2%
- Population Healthy Nuclei (%) [4]: 75%
- Population Hoechst High Intensity Objects (%) [4]: 11%
- Population Membrane Permeable-Phenotype (%) [4]: 70%
- Population Mitochondria Different-Phenotype (%) [4]: 100%
- Population Mitotic Cells (%) [4]: 20%
- Population Normal (%) [4]: 88%
- Population Pyknosed Nuclei (%) [4]: 22%
- Population Tubulin-Different-Phenotype (%) [4]: 100%
- Total Cell Count [4]: 84
- Population Apoptotic (%) [5]: 62%
- Population Fragmented Nuclei (%) [5]: 29%
- Population Healthy Nuclei (%) [5]: 58%
- Population Hoechst High Intensity Objects (%) [5]: 13%
- Population Membrane Permeable-Phenotype (%) [5]: 13%
- Population Mitochondria Different-Phenotype (%) [5]: 13%
- Population Mitotic Cells (%) [5]: 37%
- Population Normal (%) [5]: 86%
- Population Pyknosed Nuclei (%) [5]: 12%
- Population Tubulin-Different-Phenotype (%) [5]: 48%
- Total Cell Count [5]: 152
- Population Apoptotic (%) [6]: 8%
- Population Fragmented Nuclei (%) [6]: 9%
- Population Healthy Nuclei (%) [6]: 75%
- Population Hoechst High Intensity Objects (%) [6]: 5%
- Population Membrane Permeable-Phenotype (%) [6]: 1%
- Population Mitochondria Different-Phenotype (%) [6]: 58%
- Population Mitotic Cells (%) [6]: 91%
- Population Normal (%) [6]: 94%
- Population Pyknosed Nuclei (%) [6]: 14%
- Population Tubulin-Different-Phenotype (%) [6]: 35%
- Total Cell Count [6]: 65
- Population Apoptotic (%) [7]: 70%
- Population Fragmented Nuclei (%) [7]: 27%
- Population Healthy Nuclei (%) [7]: 46%
- Population Hoechst High Intensity Objects (%) [7]: 20%
- Population Membrane Permeable-Phenotype (%) [7]: 13%
- Population Mitochondria Different-Phenotype (%) [7]: 70%
- Population Mitotic Cells (%) [7]: 30%
- Population Normal (%) [7]: 79%
- Population Pyknosed Nuclei (%) [7]: 25%
- Population Tubulin-Different-Phenotype (%) [7]: 86%
- Total Cell Count [7]: 99
- Population Apoptotic (%) [8]: 89%
- Population Fragmented Nuclei (%) [8]: 6%
- Population Healthy Nuclei (%) [8]: 52%
- Population Hoechst High Intensity Objects (%) [8]: 11%
- Population Membrane Permeable-Phenotype (%) [8]: 83%
- Population Mitochondria Different-Phenotype (%) [8]: 100%
- Population Mitotic Cells (%) [8]: 10%
- Population Normal (%) [8]: 88%
- Population Pyknosed Nuclei (%) [8]: 41%
- Population Tubulin-Different-Phenotype (%) [8]: 100%
- Total Cell Count [8]: 87
- Population Apoptotic (%) [9]: 64%
- Population Fragmented Nuclei (%) [9]: 32%
- Population Healthy Nuclei (%) [9]: 54%
- Population Hoechst High Intensity Objects (%) [9]: 14%
- Population Membrane Permeable-Phenotype (%) [9]: 9%
- Population Mitochondria Different-Phenotype (%) [9]: 9%
- Population Mitotic Cells (%) [9]: 35%
- Population Normal (%) [9]: 85%
- Population Pyknosed Nuclei (%) [9]: 12%
- Population Tubulin-Different-Phenotype (%) [9]: 47%
- Total Cell Count [9]: 155
- Population Apoptotic (%) [10]: 100%
- Population Fragmented Nuclei (%) [10]: 33%
- Population Healthy Nuclei (%) [10]: 66%
- Population Hoechst High Intensity Objects (%) [10]: 11%
- Population Membrane Permeable-Phenotype (%) [10]: 6%
- Population Mitochondria Different-Phenotype (%) [10]: 3%
- Population Mitotic Cells (%) [10]: 0%
- Population Normal (%) [10]: 88%
- Population Pyknosed Nuclei (%) [10]: 0%
- Total Cell Count [10]: 185
- Population Apoptotic (%) [11]: 90%
- Population Fragmented Nuclei (%) [11]: 36%
- Population Healthy Nuclei (%) [11]: 50%
- Population Hoechst High Intensity Objects (%) [11]: 28%
- Population Membrane Permeable-Phenotype (%) [11]: 10%
- Population Mitochondria Different-Phenotype (%) [11]: 82%
- Population Mitotic Cells (%) [11]: 10%
- Population Normal (%) [11]: 71%
- Population Pyknosed Nuclei (%) [11]: 12%
- Population Tubulin-Different-Phenotype (%) [11]: 84%
- Total Cell Count [11]: 108
- Population Apoptotic (%) [12]: 66%
- Population Fragmented Nuclei (%) [12]: 46%
- Population Healthy Nuclei (%) [12]: 51%
- Population Hoechst High Intensity Objects (%) [12]: 25%
- Population Membrane Permeable-Phenotype (%) [12]: 0%
- Population Mitochondria Different-Phenotype (%) [12]: 74%
- Population Mitotic Cells (%) [12]: 33%
- Population Normal (%) [12]: 74%
- Population Pyknosed Nuclei (%) [12]: 1%
- Population Tubulin-Different-Phenotype (%) [12]: 89%
- Total Cell Count [12]: 223
